Test results from PMC8113834 (Computational and Structural Biotechnology Journal, 2021).
Square brackets hold non-standard residues; d marks the D form. Peptide text beside a SMILES is read from it. pY = N[C@@H](Cc1ccc(OP(=O)(O)O)cc1)C(=O)O

How the values were obtained:
[1] = target: T1, SHP2 N-SH2 (Homo sapiens, UniProt Q06124); assay: NMR 1H,15N-HSQC titration of N-SH2; format: binding; details: 1H,15N-HSQC with increasing peptide; protein 200 μM, 298 K
T1 sequence (Q06124 1-105): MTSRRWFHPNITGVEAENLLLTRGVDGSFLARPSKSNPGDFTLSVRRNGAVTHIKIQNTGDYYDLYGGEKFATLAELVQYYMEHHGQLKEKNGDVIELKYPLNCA

[2] = test system: SHP2 C-SH2; assay: NMR 1H,15N-HSQC titration of C-SH2; format: binding, Human; details: 1H,15N-HSQC with increasing peptide; protein 200 μM, 298 K
Outline: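 Uniformly 15N-labelled SHP2 C-SH2 is expressed in Tuner (DE3) E. coli in minimal medium with 15NH4Cl. Protein at 200 µM is titrated with increasing stoichiometric ratios of N-acetylated, C-amidated phosphopeptide. CSPs combine 1H and 0.15-weighted 15N shift differences.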

[3] = target: T2, SHP2 C-SH2 (SHP2 106–220) (Homo sapiens, UniProt Q06124); assay: Isothermal titration calorimetry, peptide titrated onto C-SH2; format: binding
T2 sequence (Q06124 106-220): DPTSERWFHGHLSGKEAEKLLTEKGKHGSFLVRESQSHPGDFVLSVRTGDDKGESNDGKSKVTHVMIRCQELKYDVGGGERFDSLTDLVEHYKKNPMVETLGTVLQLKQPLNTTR

Compound	binding to N-SH2 by NMR spectra [1]	binding to C-SH2 by NMR spectra [2]	Kd [3] [µM]
EDSARVpYENVGLE [SHP2-pY580]	neither SHP2-pY542 nor SHP2-pY580 bind significantly	no binding	–
CC[C@H](C)[C@H](NC(=O)[C@H](CC(N)=O)NC(=O)[C@@H](NC(=O)[C@H](Cc1ccc(OP(=O)(O)O)cc1)NC(=O)[C@H](CCC(=O)O)NC(=O)[C@H](Cc1c[nH]cn1)NC(=O)CNC(=O)[C@H](CCCCN)NC(=O)[C@H](CCCNC(=N)N)NC(=O)[C@H](CCCCN)NC(C)=O)[C@@H](C)O)C(=O)N[C@@H](CCCCN)C(=O)N[C@@H](Cc1ccc(O)cc1)C(=O)N[C@@H](CO)C(N)=O [SHP2-pY542] (Ac-KRKGHE[pY]TNIKYS-NH2)	neither SHP2-pY542 nor SHP2-pY580 bind significantly	–	28
